This note sets out measurements from ChEMBL document CHEMBL1131831, “A rapid method to identify exo-protease inhibitors” (Bioorg Med Chem Lett, 1999).

The subject of data set [1] is CN(C(=O)[C@@H](CCCCC(=N)N)NC(=O)[C@H](CCCCC(=N)N)NC(=O)OCc1ccccc1)c1ccc(C#C/C=C/c2ccc([N+](=O)[O-])c(O)c2)cc1. The data set is described as follows: Proteolysis constant (Km), when mixed with Cathepsin B enzyme for the conversion of water-soluble compound to fluorescent oil-soluble compound. Put shortly: (§1)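 Porcine pancreatic trypsin (type IX), porcine pancreatic kallikrein, bovine spleen cathepsin B and porcine pancreatic elastase, each enzyme added to 12 µM substrate solution over mineral oil, shaken at 37 °C. Buffers: trypsin 10 mM Tris-HCl pH 7.8; kallikrein 50 mM Tris pH 9.0; cathepsin B 100 mM potassium phosphate pH 6.0; elastase 10 mM Tris-HCl pH 7.5. Released fluorophore in the oil is diluted with n-heptane and quantified at 424 nm against oil absorbance at 272 nm.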

Data set [2] addresses T1, Chymotrypsin-like elastase family member 2A (Sus scrofa) (UniProt P08419).
T1 sequence (whole entry): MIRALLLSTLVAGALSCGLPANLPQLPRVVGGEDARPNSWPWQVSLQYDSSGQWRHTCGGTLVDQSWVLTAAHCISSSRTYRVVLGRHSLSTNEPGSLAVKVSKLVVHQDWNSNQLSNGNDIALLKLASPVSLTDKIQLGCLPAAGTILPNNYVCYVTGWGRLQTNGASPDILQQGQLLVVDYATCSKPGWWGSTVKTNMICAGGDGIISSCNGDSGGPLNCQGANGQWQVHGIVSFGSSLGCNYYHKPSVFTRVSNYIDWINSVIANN
The data set is described as follows: Proteolysis rate constant (Kcat), when mixed with elastase enzyme for the conversion of water-soluble compound to fluorescent oil-soluble compound. The essentials: as §1

Data set [3] in a line: Ratio of proteolysis rate constant (Kcat) to that of proteolysis constant (Km) was determined. Put shortly:
as §1

Data set [4] has as its target T2, Neutrophil elastase (Homo sapiens) (UniProt P08246).
T2 sequence (whole entry): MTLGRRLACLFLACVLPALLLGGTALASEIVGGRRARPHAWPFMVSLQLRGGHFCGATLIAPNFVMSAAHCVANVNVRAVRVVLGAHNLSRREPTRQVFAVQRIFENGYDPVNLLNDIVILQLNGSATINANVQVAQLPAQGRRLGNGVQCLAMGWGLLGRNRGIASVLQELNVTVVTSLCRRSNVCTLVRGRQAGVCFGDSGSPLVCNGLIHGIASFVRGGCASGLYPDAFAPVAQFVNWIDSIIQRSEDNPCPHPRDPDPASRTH
The data set is described as follows: Proteolysis rate constant (Kcat), when mixed with human leukocyte elastase (HLE)enzyme for the conversion of water-soluble compound to fluorescent oil-soluble compound. The essentials:
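Human leukocyte elastase (1 unit = 1.2 µg; releases 1 µmol/min p-nitrophenol from N-t-BOC-L-alanine-p-nitrophenyl ester, pH 6.5, 37 °C) in 50 mM NaOAc, 100 mM NaCl, 8 mM NaN3 pH 6.0. Enzyme mixed with 12 µM substrate in buffer under a trace mineral-oil layer, shaken at 37 °C. Released fluorophore extracted into oil, diluted with n-heptane, quantified by absorbance at 424 nm against oil at 272 nm.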

For the compound Cathepsin B (Bos taurus), P07688, in data set [1], the Km turned out to be 129 µM.

`COCCOCCOCCOCCOC(=O)N[C@@H](C)C(=O)N[C@H](C)C(=O)N(C)c1ccc(C#C/C=C/c2ccc([N+](=O)[O-])c(O)c2)cc1` showed a k cat in data set [2] of 145 s⁻¹. The k cat/Km in data set [3] was 446000 M⁻¹ s⁻¹.

With `CC(C)C[C@H](NC(=O)[C@H](N)Cc1ccc(O)cc1)C(=O)N[C@@H](C(=O)N(C)c1ccc(C#C/C=C/c2ccc([N+](=O)[O-])c(O)c2)cc1)C(C)C`, the k cat in data set [4] turned out to be 3.6 s⁻¹. The k cat/Km in data set [3] turned out to be 225000 M⁻¹ s⁻¹.

The Km is the concentration of substrate that gives half-maximal velocity.
